Reference: ChEMBL document CHEMBL1125147, “Nonsteroidal cardiotonics. 3. New 4,5-dihydro-6-(1H-indol-5-yl)pyridazin-3(2H)-ones and related compounds with positive inotropic activities” (1990)

Columns and labels:
Rattus norvegicus [1] = assay: Effective dose required to produce an increase in dP/dt by 1500 mmHg/s from that of the control in the anesthetized rats.; format: functional
In short: (§1)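 Male SPF Sprague–Dawley rats (350–450 g), thiabutarbital sodium 80–100 mg/kg ip, tracheotomized. LV pressure measured by a Millar microtip catheter passed via the right carotid artery. Compounds given as jugular iv bolus (0.5 mL/kg) in increasing doses every 10 min. Readings taken 10 min post-dose as steady state. ED1.5 (dP/dt +1500 mmHg/s at LVP 50 mmHg) from log-linear regression, log means. Max = peak rise in dP/dt and the dose giving it.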

Felis catus [2] = assay: Maximum increase in dP/dt from that of the control in the anesthetized cats at dose 10.0 mg/kg
Felis catus [3] = assay: Effective dose required to produce an increase in dP/dt by 1500 mmHg/s from that of the control in the anesthetized cats.; format: functional
In short: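 Cats of both sexes, pentobarbitone 45 mg/kg ip plus 0.1 mg/kg min infusion, pump-ventilated, open chest. Dextran 10 mL/kg iv and desacetylmetipranolol 0.3 mg/kg iv for β-blockade failure. LV pressure by Millar tip catheter via the auricle. Increasing iv bolus doses every 10 min, read at 10 min. ED1.5 (dP/dt +1500 mmHg/s at LVP 50 mmHg) by log-linear regression, log means.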

Rattus norvegicus [4] = assay: Maximum increase in dP/dt from that of the control in the anesthetized rats at dose 10.0 mg/kg; format: functional; in short: as §1

Structure (SMILES)	ED1.5 (Rattus norvegicus [1]) [mg/kg]	further results
COc1ccc(-c2nc3cc(C4=NNC(=O)CC4C)ccc3[nH]2)cc1 (stereo not given) [PIMOBENDAN]	1.31	Max (Felis catus [2]): 2.9 mHg/s; ED1.5 (Felis catus [3]): 0.6 mg/kg
O=C1CCC(c2ccc3[nH]c(-c4cccnc4)cc3c2)=NN1	2.5	
O=C1CCC(c2ccc3[nH]c(-c4cscn4)cc3c2)=NN1	0.26	
Cc1c(-c2ccncc2)[nH]c2ccc(C3=NNC(=O)CC3)cc12	0.08	
Oc1cnc(-c2ccc3[nH]c(-c4ccncc4)cc3c2)cn1	0.15	
CC1(C)C(=O)NN=C1c1ccc2[nH]c(-c3ccncc3)cc2c1	0.25	
O=C1CCC(c2ccc3[nH]c(-c4ccnnc4)cc3c2)=NN1	0.02	
Cc1c(-c2ccncc2)[nH]c2ccc(C3=NNC(=O)CC3C)cc12 (stereo not given)	0.02	
CC1CC(=O)NN=C1c1ccc2[nH]c(-c3ccncc3)cc2c1 (stereo not given)	0.02	ED1.5 (Felis catus [3]): 0.007 mg/kg
CCOC(=O)c1cc2cc(C3=NNC(=O)CC3)ccc2[nH]1	1.5	
O=C1COC(c2ccc3[nH]c(-c4ccncc4)cc3c2)=NN1	0.7	
O=C1CCC(c2ccc3[nH]c(-c4ccncc4)cc3c2)=NN1	0.04	
CCc1c(-c2ccncc2)[nH]c2ccc(C3=NNC(=O)CC3)cc12	1.1	
O=C1CCC(c2ccc3[nH]c(-c4ccccc4O)cc3c2)=NN1	1.04	
Cc1[nH]c(=O)c(C#N)cc1-c1ccncc1 [MILRINONE]	0.15	Max (Rattus norvegicus [4]): 3.4 mHg/s; ED1.5 (Felis catus [3]): 0.04 mg/kg
